Bioassay records as filed in PubChem BioAssay.
Many of the other results were omitted from the sample, so hits are more common in it than they were.
CHOP inhibitor: CHOP inhibition in unfolded protein response. CHO-K1 CHOP-promoter luciferase, tunicamycin-induced, 15-18 h. inhibition, % at 10 µM. 220,000 compounds, 3.8% hits;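 active = compounds that reduced the stress-induced luciferase reporter signal by more than about 70% of percent inhibition, limit read from the data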;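 also: 0% = tunicamycin plus vehicle and 100% = wells without tunicamycin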
XBP1 UPR activ: activators of adaptive arm of unfolded protein response (XBP1). AID 463104. 330,000 compounds, 0.33% hits. CHO-XBP1 luciferase reporter, IRE1-XBP1 UPR activation, luminescence; percent of tunicamycin response, DMSO as zero. activation, % at 20 µM;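 active = versus positive control, 20 µM dose yields 30% or more activation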;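 also: 100% = tunicamycin at 10 µg/mL and 0% = DMSO only wells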
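Assay system: IRE1-XBP1 luciferase reporter CHO line. Input: 1000 cells/well. Buffer or medium: F12 with 10% serum. Doses: 20 µM, 1% DMSO. Times: overnight seeding at 37 °C, 6 h compound treatment at 37 °C. Technique: Steady-Glo luciferase glow luminescence, 10 min after reagent addition.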
TLR9-MyD88 inh: TLR9-MyD88 interaction inhibition. Q9NR96+Q99836. CHO BLA complementation TLR9-MyD88, CCF4 FRET ratio. inhibition, % at 4.98 µM. 340,000 compounds, 0.21% hits. AID 504734;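 active = inhibition above the mean over all tested compounds plus 3 SD, cut at about 21% in these data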;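 also: 0% = DMSO only wells and 100% = clavulanate BLA inhibitor control wells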
UPR CHOP act: activators of apoptotic arm of unfolded protein response (CHOP); 330,000 compounds, 0.34% hits; CHO-CHOP luciferase reporter, UPR activation, luminescence; percent of tunicamycin response over DMSO baseline; activation, % at 10 µM;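 active = at 10 µM dose, activation of 40% or more, normalized to positive control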;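 also: 100% = tunicamycin at 10 µg/mL and 0% = DMSO alone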
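Dosing – one dose, 10 µM in 0.5% DMSO · System – CHO-CHOP cells, stable luciferase reporter of PERK-eIF2a-CHOP signalling · Input – 500 cells/well · Control set – tunicamycin 10 µg/mL final as positive, DMSO-only wells as negative · Timing – 6 h compound treatment, 37 °C · Measure – % activation vs tunicamycin · Technique – luminescence read with Steady-Glo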
TLR4 MyD88 comp: blocks binding of human TLR4 to MyD88; O00206+Q99836; HeLa CL3-4 TLR4/MyD88 BLA complementation, FRET ratio; inhibition, % at 8.4 µM; 200,000 compounds, 0.18% hits; AID 861; in the data active = inhibition above about 25%;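 also: 0% = vehicle and 100% = reference inhibitor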
Target sequence (O00206 whole entry, looked up): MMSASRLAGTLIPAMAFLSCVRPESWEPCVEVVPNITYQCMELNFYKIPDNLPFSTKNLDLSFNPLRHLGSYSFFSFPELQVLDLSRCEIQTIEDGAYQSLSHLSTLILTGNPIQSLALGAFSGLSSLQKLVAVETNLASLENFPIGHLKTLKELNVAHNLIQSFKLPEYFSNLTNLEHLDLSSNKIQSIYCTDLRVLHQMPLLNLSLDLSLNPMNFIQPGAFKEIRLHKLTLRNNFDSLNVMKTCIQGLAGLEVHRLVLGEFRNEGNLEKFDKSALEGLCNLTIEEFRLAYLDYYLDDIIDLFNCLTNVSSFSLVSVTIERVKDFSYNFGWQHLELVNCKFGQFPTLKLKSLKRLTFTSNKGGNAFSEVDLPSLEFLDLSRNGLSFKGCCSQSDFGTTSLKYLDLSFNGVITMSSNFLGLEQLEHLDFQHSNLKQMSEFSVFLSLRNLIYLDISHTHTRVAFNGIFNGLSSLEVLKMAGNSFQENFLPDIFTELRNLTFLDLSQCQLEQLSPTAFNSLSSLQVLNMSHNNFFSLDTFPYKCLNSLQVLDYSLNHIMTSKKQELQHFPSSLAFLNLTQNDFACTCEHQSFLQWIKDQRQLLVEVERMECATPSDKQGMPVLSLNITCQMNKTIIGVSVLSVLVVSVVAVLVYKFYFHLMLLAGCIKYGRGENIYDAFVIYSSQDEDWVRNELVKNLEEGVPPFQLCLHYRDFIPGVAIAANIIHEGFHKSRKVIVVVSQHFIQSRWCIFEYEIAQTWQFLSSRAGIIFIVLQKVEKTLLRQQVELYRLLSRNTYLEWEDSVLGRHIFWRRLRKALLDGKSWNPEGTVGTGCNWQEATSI
Target sequence (Q99836 whole entry, looked up): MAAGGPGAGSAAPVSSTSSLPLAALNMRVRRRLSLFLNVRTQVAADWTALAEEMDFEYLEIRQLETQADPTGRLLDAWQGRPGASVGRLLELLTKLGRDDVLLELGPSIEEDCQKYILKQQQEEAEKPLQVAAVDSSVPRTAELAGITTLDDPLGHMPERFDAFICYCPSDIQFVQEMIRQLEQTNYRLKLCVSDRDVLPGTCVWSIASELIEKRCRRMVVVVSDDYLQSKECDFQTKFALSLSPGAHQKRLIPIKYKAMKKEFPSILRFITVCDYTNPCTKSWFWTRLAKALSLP
NOD2 RIPK2 PPI: blocks binding of human NOD2 to RIPK2 | O43353 | CHO BLA complementation NOD2-RIPK2, CCF4 ratio | inhibition, % at 4.98 µM | 360,000 compounds, 0.38% hits | AID 624267; in the data active = inhibition above about 21%;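 also: 0% = vehicle only and 100% = reference blocker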
CHOP inh conf: confirmation of CHOP induction inhibitors | shares compounds with CHOP inhibitor | CHO-CHOP promoter luciferase reporter, tunicamycin-induced, luminescence | inhibition, % at 10 µM | 2,100 compounds, 45% hits | AID 504437;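 active = mean of three repeat readings of reporter signal inhibition above a set limit, cut at about 70% in these data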;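 also: 0% = tunicamycin plus vehicle and 100% = wells lacking tunicamycin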
Starred values were filed as active, the others as inactive; . = no result given.

SMILES	CHOP inhibitor	XBP1 UPR activ	TLR9-MyD88 inh	UPR CHOP act	TLR4 MyD88 comp	NOD2 RIPK2 PPI	CHOP inh conf
CCCCn1c2c(c(=N)c3c1CCC3)CCC2	.	-4.0	-8.7	-0.2	8.5	-9.7	.
OC(CNCCc1ccc(C(F)(F)F)cc1)COc1cccc2ccccc12 (centres undefined)	108.0*	14.4	5.4	-3.8	2.7	1.0	133.9*
COc1cc2c(cc1OC)CN(c1nc(CN3CCCCC3)nc3sc4c(c13)CCCC4)CC2	29.7	1.7	-3.4	0.4	3.0	-6.7	.
Cc1cc(=O)[nH]c(N/N=C/c2ccc(OC(=O)c3ccco3)cc2)n1	-11.0	4.2	-1.5	-1.8	-19.0	-2.0	.
Cc1cc(C)cc(N=Cc2ccc([N+](=O)[O-])s2)c1	-72.3	0.9	-1.0	2.8	-2.2	-4.8	.
COc1ccc2ccccc2c1/C=N\NC(=O)c1ccc(C)s1	.	-1.0	-2.6	0.8	.	7.7	.
Cc1cccc(C(C)C)c1NC(=O)c1ccc(CN(c2ccccc2)S(=O)(=O)c2ccccc2)cc1	-11.3	-2.4	-1.3	-1.2	5.7	-9.0	.
CCC(=O)N1CCCC1(C)C(=O)Nc1cc(OC)ccc1OC (centres undefined)	.	.	.	.	.	6.7	.
CCCOc1ccc(N2C(=O)CC(SC(=NCC)Nc3cccc(F)c3)C2=O)cc1 (centres undefined)	105.2*	2.5	10.9	-1.8	-4.6	3.2	107.9*
CCS(=O)(=O)c1nc(S(=O)(=O)c2ccc(Cl)cc2)c(N2CCOCC2)s1	.	-3.1	1.2	2.9	.	-7.0	.
OC(CNCCc1ccc(C(F)(F)F)cc1)COc1ccc2ccccc2c1 (centres undefined)	108.5*	-0.4	-1.4	0.4	-9.3	8.0	123.2*
O=C(CCN1C(=O)c2ccccc2C1=O)Oc1ccc2ccccc2c1	38.7	0.7	-7.5	-0.4	1.2	-10.7	.
Cc1ccc(O)c(-c2cc(-c3cccc(Br)c3)n[nH]2)c1	96.7*	6.5	7.6	3.5	2.1	2.2	33.8
Cc1ccc(-c2ccc(/C=C3/NC(=O)NC3=O)o2)cc1[N+](=O)[O-]	98.0*	.	3.4	.	10.9	20.9	-18.4
CC(=O)N1N=C(c2cccs2)CC1c1cc2cc(C)ccc2nc1Cl (centres undefined)	105.6*	12.0	3.4	-2.5	.	3.8	-54.6
COC(=O)C1CC2=C(CCC2=O)N(c2ccccc2)C1=O (centres undefined)	.	.	-13.7	.	.	-6.0	.
CCCOc1ccc(N2C(=O)CC(SC(=NC)Nc3ccc(F)cc3)C2=O)cc1 (centres undefined)	100.2*	-0.1	-3.9	-0.8	11.8	5.1	100.3*
CCOC(=O)c1c(C)[nH]c(C(=O)OC)c1CCC(=O)OC	-15.9	-1.2	2.8	0.0	10.3	2.0	.
COc1ccc(OC)c(Nc2nc3ccc(C)cc3n3cnnc23)c1	.	16.0	2.1	3.1	.	-1.8	.
COc1ccc(NC(=O)CSc2nnc(-c3cccnc3)s2)cc1	.	-1.0	-15.6	1.9	.	0.1	.
O=C(COC(=O)c1cc(Cl)nc(Cl)c1)Nc1ccc(Cl)c(S(=O)(=O)N2CCOCC2)c1	.	-3.5	-14.2	0.6	.	-3.1	.
CCc1ccc(-c2nc(CSCC(=O)NCc3ccco3)c(C)o2)cc1	101.8*	.	5.3	.	7.4	-0.9	134.8*
O=C1C(=C2SCCCS2)CC/C1=C\c1ccc(F)cc1	107.6*	-8.8	-5.9	-11.6	6.9	-1.8	114.6*
COc1ccc(-c2n[nH]c(=S)n2-c2ccccc2C)cc1OC	.	-1.1	-2.5	1.4	.	-1.1	.
Cc1cc(NC(=O)c2c(F)cccc2F)n(-c2nc3ccccc3[nH]2)n1	99.6*	5.1	-8.7	5.1	6.8	3.3	-6.3
SMILES	CHOP inhibitor	XBP1 UPR activ	TLR9-MyD88 inh	UPR CHOP act	TLR4 MyD88 comp	NOD2 RIPK2 PPI	CHOP inh conf
O=C1c2ccccc2C(=O)c2c1oc(C(F)(F)F)c2C(=O)c1ccccc1	107.4*	-5.9	5.3	-2.2	7.2	-2.8	120.6*
CCn1nc(C)cc1C(=O)Sc1ccc(Cl)cc1Cl	-74.7	-2.5	8.5	2.4	.	-15.3	.
COc1cccc(/C(O)=C/c2nc3ccc(C(=O)NCCc4cccc(C)c4)cc3[nH]c2=O)c1	30.9	0.1	-10.3	1.7	-12.3	7.2	.
Nc1[nH]n2c(=O)c3c(nc2c1N=Nc1ccccc1)CCCC3	-85.9	3.1	-0.2	1.4	-10.3	-4.0	.
Oc1cccc(C2c3[nH]c4ccccc4c3CCN2Cc2ccc3c(c2)CCO3)c1 (centres undefined)	105.8*	6.8	-4.7	0.4	9.3	-2.2	10.3
Oc1ccc(Cl)cc1-c1cc(-c2ccccc2)n[nH]1	104.8*	5.8	-3.8	1.2	-2.3	4.8	81.5*
CCCOC(=O)c1ccc(Oc2cn[nH]c2-c2ccc(OCC)cc2O)cc1	107.0*	-2.1	10.4	2.0	-2.3	12.4	123.7*
O=C1C(C=Nc2ccc(F)cc2)=C(O)c2ccccc21	46.0	-8.3	-2.0	-3.6	0.9	-8.1	.
CCCc1cc(C(=O)Cc2ccc(F)cc2)c(O)cc1O	100.3*	0.7	4.2	-1.2	-0.6	-0.7	122.5*
CNC(=S)Nc1cc(C(F)(F)F)ccc1Cl	-4.9	-1.8	4.0	-1.7	-1.9	0.9	.
COc1ccc(N2CCN(CC(=O)Nc3cccc(S(=O)(=O)N4CCOCC4)c3)CC2)cc1	9.6	-0.9	-12.7	1.8	11.2	3.8	.
O=C(Nc1ccc(F)cc1)Nc1ccc(N2CCCC2)c(S(=O)(=O)Nc2ccccc2Cl)c1	96.5*	6.2	-0.3	9.8	-2.9	3.3	90.7*
CN(C(=O)c1cccc(NC(=O)Cc2ccc(NC(=O)C3CCN(S(=O)(=O)c4cccc([N+](=O)[O-])c4)CC3)cc2)c1)C1CCCCC1	.	.	9.2	.	.	5.5	.
Cc1ccc(OCc2nc(-c3ccc(Cl)cc3)n[nH]2)cc1	99.9*	1.7	4.2	2.6	-13.5	-9.9	34.3
COCc1nnc(NC(=O)CCN2C(=O)c3ccccc3C2=O)s1	99.0*	0.6	14.3	-2.6	10.8	-7.9	9.8
O=C(Nc1nc2ccccc2s1)C1CC(=O)N(c2ccc(Br)cc2)C1 (centres undefined)	96.2*	-2.1	-6.5	-1.3	-6.7	0.7	12.8
Cc1nn(Cc2ccc(Cl)cc2)c(C)c1NC(=O)c1cc(-c2ccc3c(c2)OCO3)on1	101.8*	-2.8	-2.8	-0.4	4.0	1.2	62.1
